As usually defined, the inhibition is the drop in the measured response relative to a control, in per cent. The low end stands for little suppression, the high end for strong suppression. Broadly, the pIC50 is the IC50 on a negative log10 scale, so that one unit is a factor of ten.

pIC50: −log10 of the molar value. Where only a bound is given, the exact number is not on record here.

For three molecules, inhibition and IC50 results are on record in ChEMBL document CHEMBL1148553, “C8c-C15 monoseco-analogues of the phenanthroquinolizidine alkaloids julandine and cryptopleurine exhibiting potent anti-angiogenic properties” (Bioorg Med Chem Lett, 2006).

The species entered for test [1] is Rattus norvegicus. Nature of the test: Inhibition of blood vessel growth in rat aorta at 10 ug/mL. Type of test: functional. In a few lines: (§1)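 In vitro angiogenesis assay using rat aorta blood vessel fragments, with compounds dissolved in DMSO. The read-out is percent inhibition of blood vessel growth at each fixed test concentration.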
In test [2] the test system is KHOS/NP. In words: Cytotoxicity against human osteosarcoma, KHOS-NP cells. The class given is functional, cell-based. The gist of the method:
(§2)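 Dose-response proliferation assay over 0.16 to 20 µM (final) in tissue-culture plates. Cells were incubated 72 h at 37 °C in 5% CO2, and inhibition was read as Alamar Blue conversion by fluorescence at excitation/emission 544/590 nm.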

Test [3] is filed under the species Rattus norvegicus. Nature of the test: Inhibition of blood vessel growth in rat aorta at 0.1 ug/mL. Type of test: functional. The gist of the method:
as §1

Test [4] deals with PA-1. In words: Cytotoxicity against human ovarian teratocarcinoma, PA1 cells. Type of test: functional, cell-based. The gist of the method: as §2
The subject of test [5] is TF-1. In words: Cytotoxicity against human erythroleukemia TF1 cells. The class given is functional, cell-based. The gist of the method: as §2
The test system of test [6] is A-375. Nature of the test: Cytotoxicity against human melanoma, A375 cells. Type of test: functional, cell-based. In a few lines:
as §2

Test [7] has as its system Daudi. In words: Cytotoxicity against human Burkitt lymphoma, DAUDI cells. Type of test: functional, cell-based. The gist of the method:
as §2

In test [8] the test system is MCF7. Nature of the test: Cytotoxicity against human breast carcinoma, MCF7 cells. Type of test: functional, cell-based. In a few lines:
as §2

The test system of test [9] is BT-20. Nature of the test: Cytotoxicity against human breast carcinoma, BT20 cells. The class given is functional, cell-based. The gist of the method:
as §2

For test [10], the species on record is Rattus norvegicus. Nature of the test: Inhibition of blood vessel growth in rat aorta at 1 ug/mL. Type of test: functional. In a few lines:
as §1

The subject of test [11] is Ramos. Nature of the test: Cytotoxicity against human Burkitt lymphoma, RAMOS cells. The class given is functional, cell-based. The gist of the method:
as §2

Test [12] has as its system HT-1376. In words: Cytotoxicity against human bladder carcinoma, HT1376 cells. The class given is functional, cell-based. The gist of the method:
as §2

The test system of test [13] is MES-SA. In words: Cytotoxicity against human uterine sarcoma, MES-SA cells. Type of test: functional, cell-based. The gist of the method:
as §2

In test [14] the test system is A549. Nature of the test: Cytotoxicity against human lung carcinoma, A549 cells. The class given is functional, cell-based. The gist of the method:
as §2

The subject of test [15] is CTLL. In words: Cytotoxicity against murine cytotoxic T cells, CTLL2. Type of test: functional, cell-based. The following applies: Mus musculus. In a few lines: as §2
In test [16] the test system is MAT-Ly-Lu. In words: Cytotoxicity against rat prostate carcinoma, MatLyLu cells. The class given is functional, cell-based. The gist of the method:
as §2

Test [17] has as its system HCT-15. In words: Cytotoxicity against human colon carcinoma, HCT15 cells. Type of test: functional, cell-based. The gist of the method:
as §2

For test [18], the system named is MES-SA/Dx5. In words: Cytotoxicity against human uterine sarcoma, MES-SA-Dx5 cells derived from MES-SA. Type of test: functional, cell-based. The gist of the method: as §2
For test [19], the system named is BUD-8. Nature of the test: Cytotoxicity against human fibroblast, BUD8 cells. The class given is functional, cell-based. In a few lines:
as §2

Test [20] has as its system A-431. Nature of the test: Cytotoxicity against human epidermoid carcinoma, A431 cells. The class given is functional, cell-based. The gist of the method:
as §2

The species named for test [21] is Rattus norvegicus. In words: Inhibition of blood vessel growth in rat aorta at 100 ug/mL. Type of test: functional. The gist of the method:
as §1

On to `COc1ccc2c(CN(C)C)cc3cc(OC)c(OC)cc3c2c1`, for which, in test [1], the inhibition at 10 µg/mL is 100%. Moreover, the pIC50 was 4.77 in [2]; 5.38 in [4]; 5.17 in [5]; 5.15 in test [6]; 4.80 in test [7]; 4.73 in test [8]. Moreover, the pIC50 is 5.13 in test [9]; 4.78 in test [11]; 5.10 in test [12]; 5.04 in [13]; 4.77 in test [14]; 5.47 in test [15]. The negative logarithm of the IC50 (pIC50) was 4.76 in [16]; 5.08 in [17]; 4.78 in test [18]; less than 4.70 in test [19]; 5.27 in [20]. This molecule displayed an inhibition at 0.1 µg/mL in [3] of 7%. Also, in test [10], 1 µg/mL produced 22% inhibition.

`COc1ccc2ccc3cc(OC)c(OC)cc3c2c1`: at 10 µg/mL the inhibition in [1] was 42%. In addition, the pIC50 in [2], in [4], in [5], in test [6], in test [7] and in test [8] was less than 4.70 each time. The pIC50 in test [9] was less than 4.70; in [11], less than 4.70; in test [12], less than 4.70; in test [13] it was less than 4.70; in test [14] it was less than 4.70; in test [15] it was 4.76. Further, the pIC50 in test [16], in test [17], in test [18], in test [19] and in test [20] was less than 4.70 in each case. The same molecule came in with an inhibition at 100 µg/mL in [21] of 83%.

On to `COc1ccc2c3c(c4cc(OC)c(OC)cc4c2c1)C[C@H]1CCCCN1C3` [CRYPTOPLEURINE], for which the pIC50 in test [2] was 8.00; in [4], 8.70; in [6] it was 8.52; in test [7], 8.70; in test [8], 8.52; in test [9], 8.52. Also, the pIC50 was 8.52 in test [11]; 8.40 in test [12]; 8.52 in [13]; 8.52 in test [14]; 8.52 in test [16]; 8.52 in test [17]. Further, the pIC50 in test [18] was 8.52; in [19] it was 8.22; in test [20] it was 8.52.
